Activity calls are given as the source filed them. No cut-off for these calls is given here.
How the values were obtained:
[1] = Cytotoxicity against human HuH7 cells assessed as cell viability at 20 uM after 3 days by XTT assay; format: cell-based, Huh-7; conditions: read-out: Activity
[2] = Cytotoxicity against human HuH7 cells assessed as cell viability at 100 uM after 3 days by XTT assay; format: cell-based, Huh-7; conditions: read-out: Activity
dengue virus type 2 [3] = experiment: Antiviral activity against DENV2 16681 infected in human Huh-7 cells at 5 uM after 3 days by luciferase reporter gene assay; format: functional; conditions: Dengue virus, 16681, Huh-7, 72 h
dengue virus type 2 [4] = experiment: Antiviral activity against DENV2 16681 infected in human Huh-7 cells at 20 uM after 3 days by luciferase reporter gene assay; format: functional; conditions: Dengue virus, 16681, Huh-7, 72 h
[5] = Selectivity index, ratio of CC50 for human HuH7 cells to IC50 for DENV2 16681; format: functional, Huh-7
dengue virus type 2 [6] = experiment: Antiviral activity against DENV2 16681 infected in human Huh-7 cells assessed as reduction of viral NS2B protein expression after 3 days by Western blot analysis; format: functional, organism-based
In short: (§1)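 Huh-7-DV-Fluc cells exposed 3 days to compound at 5 and 20 µM, or 5–40 µM for dose series, 0.1% DMSO mock; lysates immunoblotted with rabbit polyclonal anti-NS2B (1:3000), GAPDH (1:10000) as loading control.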

dengue virus type 2 [7] = experiment: Antiviral activity against DENV2 16681 infected in human Huh-7 cells assessed as reduction of viral NS5 mRNA expression at 5 to 20 uM after 3 days by RT-PCR analysis; format: functional, organism-based
In short: (§2)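 Huh-7-DV-Fluc cells treated 3 days with compound at 5 and 20 µM (dose series 5–40 µM), 0.1% DMSO mock; total RNA extracted, DENV2 RNA quantified by RT-qPCR normalized to cellular GAPDH mRNA; mean ± SD of triplicate experiments.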

dengue virus type 2 [8] = experiment: Antiviral activity against DENV2 16681 infected in human Huh-7 cells assessed as reduction of viral NS5 mRNA expression after 3 days by RT-PCR analysis; format: functional, organism-based; in short: as §2
dengue virus type 2 [9] = experiment: Antiviral activity against DENV2 16681 infected in human Huh-7 cells assessed as reduction of viral NS2B protein expression at 5 to 20 uM after 3 days by Western blot analysis; format: functional, organism-based; in short: as §1
dengue virus type 2 [10] = experiment: Antiviral activity against DENV2 16681 infected in human Huh-7 cells after 3 days by luciferase reporter gene assay; format: functional, organism-based; conditions: Dengue virus, 16681, Huh-7, 72 h
[11] = Cytotoxicity against human HuH7 cells assessed as cell viability after 3 days by XTT assay; format: cell-based, Huh-7
MDA-MB-231 [12] = experiment: Antiproliferative activity against human MDA-MB-231 cells after 3 days by XTT assay; format: functional, cell-based; conditions: MDA-MB-231, 72 h
[13] = Antiproliferative activity against human HuH7 cells after 3 days by XTT assay; format: functional, cell-based; conditions: Huh-7, 72 h
A549 = experiment: Antiproliferative activity against human A549 cells after 3 days by XTT assay; format: functional, cell-based; conditions: A549, 72 h
[14] = Antiproliferative activity against human H1299 cells after 3 days by XTT assay; format: functional, cell-based; conditions: NCI-H1299, 72 h
MCF7 = experiment: Antiproliferative activity against human MCF7 cells after 3 days by XTT assay; format: functional, cell-based; conditions: MCF7, 72 h
MDA-MB-231 [15] = experiment: Growth inhibition of human MDA-MB-231 cells; format: functional
[16] = Growth inhibition of human Hep3B cells; format: functional, Hep 3B2
West Nile virus = experiment: Antiviral activity against West Nile virus by cell based assay; format: functional, organism-based
dengue virus type 2 [17] = experiment: Antiviral activity against DENV2 by cell based assay; format: functional, organism-based

Row | SMILES | viability at 72 h, 20 µM [1] [%] | viability at 72 h, 100 µM [2] [%] | inhibition at 5 µM (dengue virus type 2 [3]) [%] | inhibition at 20 µM (dengue virus type 2 [4]) [%] | IC50 (MDA-MB-231 [12]) [µM] | IC50 [13] [µM] | further results
1 | COc1ccc(-c2cc3ccccc3nc2C(=O)c2ccccc2)cc1 | 93.1 | 87.8 | 3.12 | 6.93 | – | – | –
2 | COc1ccc(-c2cc3ccccc3nc2C(O)c2ccccc2)cc1 (stereo not given) | 96.6 | 68.1 | 45.3 | 65.1 | – | – | Ratio CC50/IC50 [5]: >7.96; Activity (dengue virus type 2 [6]): Dose-dependent effect; Activity (dengue virus type 2 [7]): Active; Activity (dengue virus type 2 [8]): Dose-dependent effect; Activity (dengue virus type 2 [9]): Active; IC50 (dengue virus type 2 [10]): 12.6 µM; CC50 at 72 h [11]: > 100 µM
3 | CN(C)CCCOc1ccc(-c2cc3ccccc3nc2C(=O)c2ccc(O)cc2)cc1 | 80.4 | 16.8 | – | – | > 10 | > 10 | IC50 (A549): > 10 µM; IC50 [14]: > 10 µM; IC50 (MCF7): > 10 µM
4 | COc1ccc(-c2cc3cc(OC)ccc3nc2C(O)c2ccccc2)cc1 (stereo not given) | 87.7 | 26 | 38 | 61.2 | – | – | Ratio CC50/IC50 [5]: 4.87; Activity (dengue virus type 2 [7]): Active; Activity (dengue virus type 2 [9]): Active; IC50 (dengue virus type 2 [10]): 14.1 µM; CC50 at 72 h [11]: 68.9 µM
5 | CC[C@@]1(O)C(=O)OCc2c1cc1n(c2=O)Cc2cc3c(CN(C)C)c(O)ccc3nc2-1 [TOPOTECAN] | – | – | – | – | < 0.1 | 8.61 | –
6 | COc1ccc(-c2cc3cc(F)ccc3nc2C(O)c2ccccc2)cc1 (stereo not given) | 87.4 | 30.7 | 16.1 | 19.1 | – | – | –
7 | O=C(c1ccc(O)cc1)c1nc2ccccc2cc1-c1ccc(OCCN2CCCCC2)cc1 | 77.5 | 19.5 | – | – | > 10 | > 10 | IC50 (A549): > 10 µM; IC50 [14]: > 10 µM; IC50 (MCF7): > 10 µM
8 | COc1ccc(-c2cc3cc(OC)ccc3nc2C(=O)c2ccccc2)cc1 | 87.6 | 84.3 | 36.2 | 53.1 | – | – | Ratio CC50/IC50 [5]: >5.76; IC50 (dengue virus type 2 [10]): 17.4 µM; CC50 at 72 h [11]: > 100 µM
9 | NC(=O)c1ncn([C@@H]2O[C@H](CO)[C@@H](O)[C@H]2O)n1 [RIBAVIRIN] | 71.4 | 26.8 | 32 | 67.5 | – | – | Ratio CC50/IC50 [5]: 4.47; IC50 (dengue virus type 2 [10]): 12.6 µM; CC50 at 72 h [11]: 56.3 µM
10 | COc1ccc(C(=O)c2nc3ccccc3cc2-c2ccc(OC)cc2)cc1 | 96.1 | 68.2 | 10.1 | 14.1 | – | – | –
11 | CN(C)CCCOc1ccc(C(=O)c2nc3ccccc3cc2-c2ccc(OCCCN(C)C)cc2)cc1 | 17.6 | 19.2 | – | – | 7.14 | 6.44 | IC50 (A549): 6.35 µM; IC50 [14]: 4.98 µM; IC50 (MCF7): 4.47 µM
12 | COc1ccc(-c2cc3cc(F)ccc3nc2C(=O)c2ccccc2)cc1 | 96 | 89.7 | 7.24 | 5.11 | – | – | –
13 | O=C(c1ccc(OCCN2CCCCC2)cc1)c1nc2ccccc2cc1-c1ccc(OCCN2CCCCC2)cc1 | 18.4 | 15.8 | – | – | 7.99 | 6.59 | IC50 (A549): 6.53 µM; IC50 [14]: 6.18 µM; IC50 (MCF7): 4.66 µM
14 | COc1ccc(-c2cc3ccccc3nc2C(=O)c2cc(OC)c(OC)c(OC)c2)cc1 | 74.1 | 35.1 | – | – | > 10 | > 10 | IC50 (A549): > 10 µM; IC50 [14]: > 10 µM; IC50 (MCF7): > 10 µM
15 | O=C(c1ccccc1)c1nc2ccccc2cc1-c1ccc(F)cc1 | 74.8 | 45.9 | 20.1 | 14.1 | – | – | –
16 | COc1ccc(-c2cc3ccccc3nc2C(O)c2ccc(OC)cc2)cc1 (stereo not given) | 71.1 | 31.9 | 33.5 | 58.5 | – | – | Ratio CC50/IC50 [5]: 3.47; Activity (dengue virus type 2 [7]): Active; Activity (dengue virus type 2 [9]): Active; IC50 (dengue virus type 2 [10]): 18.2 µM; CC50 at 72 h [11]: 63.1 µM
17 | Fc1ccc2nc(-c3ccc(OCCN4CCCCC4)cc3)c(-c3ccc(OCCN4CCCCC4)cc3)cc2c1 | – | – | – | – | – | – | GI50 (MDA-MB-231 [15]): 0.72 µM; GI50 [16]: 0.71 µM
18 | COc1ccc(-c2cc3ccccc3nc2C(O)c2cc(OC)c(OC)c(OC)c2)cc1 (stereo not given) | 93.6 | 62.5 | 22.3 | 38.2 | – | – | –
19 | O=C(c1ccccc1)c1nc2ccc(F)cc2cc1-c1ccc(F)cc1 | 96.3 | 75.1 | 32.1 | 9.13 | – | – | –
20 | OC(c1ccccc1)c1nc2ccc(F)cc2cc1-c1ccc(F)cc1 (stereo not given) | 129 | 92.3 | 22.2 | 23.1 | – | – | –
21 | O=C(c1ccc(O)cc1)c1nc2ccccc2cc1-c1ccc(O)cc1 | 90.3 | 65.1 | 38.7 | 62.1 | – | – | Ratio CC50/IC50 [5]: >7.6; Activity (dengue virus type 2 [6]): Dose-dependent effect; Activity (dengue virus type 2 [7]): Active; Activity (dengue virus type 2 [8]): Dose-dependent effect; Activity (dengue virus type 2 [9]): Active; IC50 (dengue virus type 2 [10]): 13.2 µM; CC50 at 72 h [11]: > 100 µM
22 | OC(c1ccccc1)c1nc2ccccc2cc1-c1ccc(F)cc1 (stereo not given) | 109 | 90.9 | 13.1 | 10.2 | – | – | –
23 | CCOc1ccc2nc(C)cc(Nc3ccc(OCc4ccccc4Cl)cc3)c2c1 | – | – | – | – | – | – | IC50 (West Nile virus): 1.9 µM; IC50 (dengue virus type 2 [17]): 5 µM
24 | O=C(c1ccc(OCCN2CCCC2)cc1)c1nc2ccccc2cc1-c1ccc(OCCN2CCCC2)cc1 | 15.5 | 16.6 | – | – | 8.42 | 8.68 | IC50 (A549): 7.38 µM; IC50 [14]: 5.68 µM; IC50 (MCF7): 4.59 µM
25 | O=C(c1ccc(O)cc1)c1nc2ccccc2cc1-c1ccc(OCCN2CCCC2)cc1 | 91 | 18.1 | – | – | > 10 | > 10 | IC50 (A549): > 10 µM; IC50 [14]: > 10 µM; IC50 (MCF7): > 10 µM
